Data from ChEMBL document CHEMBL1122219, “Synthesis and antiviral activity of water-soluble esters of acyclovir [9-[(2-hydroxyethoxy)methyl]guanine]” (1983).
In brackets after ≈: the same amount, converted by molar mass.

Experiments:
Format in all cases: functional
Oryctolagus cuniculus [1] = species: Oryctolagus cuniculus; assay: Minimum inhibitory concentration required to reduce virus induced cytopathogenicity in primary rabbit kidney cell cultures by 50% against Vaccinia virus
Oryctolagus cuniculus [2] = species: Oryctolagus cuniculus; assay: Minimum inhibitory concentration required to reduce virus induced cytopathogenicity in primary rabbit kidney cell cultures by 50% against HSV-1 (F)
Procedure, shortened: (§1)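 Primary rabbit kidney cell cultures infected with HSV-1 strains KOS, McIntyre or F, or HSV-2 strains Lyons, G or 196. Antiviral assays ran 3–4 days, with inhibition of virus-induced cytopathogenicity as the read-out. Cytotoxicity was checked as microscopically visible change in normal cell morphology, up to 400 µg/mL.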

Oryctolagus cuniculus [3] = species: Oryctolagus cuniculus; assay: Minimum inhibitory concentration required to reduce virus induced cytopathogenicity in primary rabbit kidney cell cultures by 50% against HSV-2 (G); procedure, shortened: as §1
Oryctolagus cuniculus [4] = species: Oryctolagus cuniculus; assay: Minimum inhibitory concentration required to reduce virus induced cytopathogenicity in primary rabbit kidney cell cultures by 50% against Vesicular stomatitis virus
Oryctolagus cuniculus [5] = species: Oryctolagus cuniculus; assay: Minimum inhibitory concentration required to reduce virus induced cytopathogenicity in primary rabbit kidney cell cultures by 50% against HSV-1 (McIntyre); procedure, shortened: as §1
Oryctolagus cuniculus [6] = species: Oryctolagus cuniculus; assay: Minimum inhibitory concentration required to reduce virus induced cytopathogenicity in primary rabbit kidney cell cultures by 50% against HSV-2 ([…]); procedure, shortened: as §1
Oryctolagus cuniculus [7] = species: Oryctolagus cuniculus; assay: Minimum inhibitory concentration required to reduce virus induced cytopathogenicity in primary rabbit kidney cell cultures by 50% against HSV-2 (196); procedure, shortened: as §1
Oryctolagus cuniculus [8] = species: Oryctolagus cuniculus; assay: Minimum inhibitory concentration required to reduce virus induced cytopathogenicity in primary rabbit kidney cell cultures by 50% against HSV-1 ((KOS); procedure, shortened: as §1

| Compound | MIC (Oryctolagus cuniculus [1]) [µg/mL] | MIC (Oryctolagus cuniculus [2]) [µg/mL] | MIC (Oryctolagus cuniculus [3]) [µg/mL] | MIC (Oryctolagus cuniculus [4]) [µg/mL] | MIC (Oryctolagus cuniculus [5]) [µg/mL] | MIC (Oryctolagus cuniculus [6]) [µg/mL] | MIC (Oryctolagus cuniculus [7]) [µg/mL] | MIC (Oryctolagus cuniculus [8]) [µg/mL] |
| --- | --- | --- | --- | --- | --- | --- | --- | --- |
| Nc1nc(O)c2ncn(COCCOC(=O)CCC(=O)[O-])c2n1.[Na+] | > 400 | 0.7 | 0.8 | > 400 | 0.5 | 0.5 | 0.4 | 0.7 |
| [N-]=[N+]=NCC(=O)OCCOCn1cnc2c(O)nc(N)nc21 | 150 (≈ 487 µM) | 0.1 (≈ 0.324 µM) | 0.07 (≈ 0.227 µM) |  | 0.1 (≈ 0.324 µM) | 0.04 (≈ 0.13 µM) | 0.07 (≈ 0.227 µM) | 0.1 (≈ 0.324 µM) |
| Cl.NCCC(=O)OCCOCn1cnc2c(O)nc(N)nc21 | 100 | 0.5 | 0.15 | > 400 | 0.4 | 0.1 | 0.1 | 0.2 |
| CC(N)C(=O)OCCOCn1cnc2c(O)nc(N)nc21.Cl (stereo not drawn) | 70 | 0.4 | 0.2 | > 400 | 0.4 | 0.07 | 0.1 | 0.4 |
| Cl.NCC(=O)OCCOCn1cnc2c(O)nc(N)nc21 | 125 | 0.1 | 0.08 | > 400 | 0.1 | 0.04 | 0.07 | 0.1 |
| Nc1nc2c(ncn2COCCO)c(=O)[nH]1 [ACYCLOVIR] | 80 (≈ 355 µM) | 0.09 (≈ 0.4 µM) | 0.06 (≈ 0.266 µM) | > 400 | 0.1 (≈ 0.444 µM) | 0.04 (≈ 0.178 µM) | 0.06 (≈ 0.266 µM) | 0.08 (≈ 0.355 µM) |
| O=c1[nH]c(=O)n([C@H]2C[C@H](O)[C@@H](CO)O2)cc1/C=C/Br [BRIVUDINE] | 4 (≈ 12 µM) | 0.01 (≈ 0.03 µM) | 0.8 (≈ 2.4 µM) | > 400 | 0.01 (≈ 0.03 µM) | 1 (≈ 3 µM) | 4 (≈ 12 µM) | 0.01 (≈ 0.03 µM) |
| O=c1[nH]c(=O)n([C@H]2C[C@H](O)[C@@H](CO)O2)cc1I [IDOXURIDINE] | 0.1 (≈ 0.282 µM) | 0.15 (≈ 0.424 µM) | 0.2 (≈ 0.565 µM) | > 400 | 0.2 (≈ 0.565 µM) | 0.2 (≈ 0.565 µM) | 0.4 (≈ 1.13 µM) | 0.15 (≈ 0.424 µM) |
